Screens deposited in PubChem by SRMLSC.
HUVEC prolif 384: inhibitors of HUVEC proliferation, primary screen, cell-based, 384-well; CellTiter-Glo luminescence, 72 h; stronger effect = lower value; viability, % at 10 µM (by protocol); actives 1.1% (n = 86,000); AID 648, 2007;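 active = viability at or below 30%; inactive = viability above 30%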;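 note: 100% = median luminescence of DMSO-only cell control wells on each plate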
H69AR inhibit: proliferation blockers of H69AR lung cancer cells, primary screen, cell-based, human, 86K library | H69AR lung tumor viability, ATP luminescence, 72 h; stronger effect = lower value | viability, % at 10 µM | actives 6% (n = 85,000) | AID 598, 2007;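 active = viability at or below 40%; inactive = viability above 40%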;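 note: multidrug resistant small cell line overexpressing MRP-1 efflux transporter; 100% = mean luminescence of untreated control wells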
bCat KO growth: primary screen for growth suppressors in beta-catenin knockout HCT116 cells (colon tumor, human); HCT116 beta-catenin knockout viability, CellTiter-Glo, 60 h; stronger effect = lower value; viability, % at 10 µM; actives 1.5% (n = 140,000);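 active = viability at or under a set limit, the compound median less 4 SD, cut at about 6% in these data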;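 note: 0% = Hyamine 1622 control at 20 µM and 100% = untreated cell control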
Fibroblast inh: antiproliferative effect on LL 47 fibroblasts – human, LL 47 cells, CellTiter-Glo luminescence, primary screen | LL 47 human lung fibroblast viability, ATP luminescence; stronger effect = lower value | viability, % at 10 µM | actives 1.1% (n = 85,000) | AID 719, 2007;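 active = viability at or below 50% in the single dose screen; inactive = viability above 50%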;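 note: compound exposure lasted 72 h before the ATP readout; 100% = median luminescence of untreated cell-only wells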
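Assay system: human lung fibroblast line LL 47, low passage. Input: 1,150 fibroblasts seeded per well. Times: overnight cell rest, 72 h compound treatment at 37 °C. Evaluation: % viability of median cell-only signal. Technique: luminescent ATP detection, CellTiter-Glo. Control set: cell-only wells, no compound.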
HCT116 PTEN-null: growth suppression of PTEN-null HCT116, primary screen, cell-based, CellTiter-Glo. HCT116 PTEN-null viability, 60 h; stronger effect = lower value. viability, % at 10 µM. actives 1.2% (n = 140,000). AID 827, 2007;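 active = viability at or below a set limit, 4 SD under the median of all tested compounds, cut at about 3.7% in these data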;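 note: PTEN knockout HCT116 line with beta catenin targeted HCT116 as companion control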
Active calls of the source: *; . = no result shown. The entries come from a sample that favours hits as a whole.

SMILES	HUVEC prolif 384	H69AR inhibit	bCat KO growth	Fibroblast inh	HCT116 PTEN-null
CCOc1ccc(NC(=O)Nc2cc(OCC(F)(F)F)cc(OCC(F)(F)F)c2)cc1	.	.	41	.	17
CCOC(=O)c1cnn(-c2ncnc3c2cnn3Cc2ccccc2)c1N	20*	26*	.	92	.
Cc1cc(N/N=C/c2ccccc2Cl)nc(NCc2ccccc2)n1	.	.	42	.	26
CCOC(=O)C(C)Sc1nc(-c2cccs2)ccc1C#N (configuration not stated)	53	4.0*	18	77	20
O=[N+]([O-])c1cccnc1N1CCC(c2cc(-c3cccc(C(F)(F)F)c3)n[nH]2)CC1	3.7*	34*	65	101	49
CCOc1ccccc1C1C(C(=O)OC)=C(N)OC2=C1C(=O)CCC2 (configuration not stated)	110	86	96	102	104
Cc1cc2c(c(=O)n1Cc1cccnc1)C(Cc1ccccc1)C(C#N)=C(N)O2 (configuration not stated)	87	86	99	100	106
COc1ccc(-c2c(NC(=O)c3ccco3)n(C)c3ccccc3c2=O)cc1	89	91	93	95	99
S=c1nc(-c2ccccc2Cl)n(Cc2cccnc2)c2c1CCCC2	.	.	95	.	103
Cc1nn(C)c(C)c1NC(=O)CSc1nc(-c2ccccc2Cl)nc2c1cnn2-c1ccccc1	90	30*	89	95	74
CCC(NC(=O)N(Cc1ccccc1)Cc1ccc2c(c1)OCO2)(C(F)(F)F)C(F)(F)F	85	37*	92	99	90
COc1ccc(CNC(=O)C2CC(c3cccc(OC)c3)=NO2)cc1 (configuration not stated)	90	90	93	105	89
Cc1ccc(NC(=O)COc2ccc(/C=C3/SC(=Nc4ccccc4)N(Cc4cccnc4)C3=O)cc2)cc1	.	.	2.7*	.	2.2*
CC(C)(C)c1ccc(C(=O)CCCSC2=C(C#N)C(c3ccco3)C3=C(CCCC3=O)N2)cc1 (configuration not stated)	68	49	62	81	53
COc1ccc(C(=O)Oc2c(CN3CCOCC3)cc(Cl)c3cccnc23)cc1OC	80	1.5*	.	7.2*	.
O=C(CSc1nnc(-c2ccccn2)n1Cc1ccccc1)Nc1ccc2c(c1)OCO2	54	14*	93	99	97
CC12CCC(c3c(C(=O)O)nn(-c4ccccc4)c31)C2(C)C (configuration not stated)	107	85	93	98	103
CCCOc1cccc(C(=O)N(Cc2cccs2)C2CCS(=O)(=O)C2)c1 (configuration not stated)	96	100	94	92	98
Cc1ccc(C(C(=O)NC2CCCC2)N(Cc2ccc3c(c2)OCO3)C(=O)Cc2cccs2)cc1 (configuration not stated)	85	64	89	67	78
Oc1ccc2ccccc2c1N=Nc1ccccn1	.	.	2.4*	.	2.6*
O=C(NCCCn1ccnc1)c1cc2nc(-c3ccc(Br)cc3)cc(C(F)(F)F)n2n1	57	4.2*	75	94	71
CC(C)(C)NC(=O)C(c1c[nH]c2ccccc12)N(C(=O)Cn1nnc(-c2ccc(F)cc2)n1)c1cccc(O)c1 (configuration not stated)	.	.	38	.	28
O=C(Nc1cnc2ccccc2c1)c1cccnc1	106	7.7*	101	102	103
O=C(OCn1ncc(Br)c(Br)c1=O)c1c(F)cccc1F	2.0*	1.0*	1.4*	2.0*	1.5*
COc1ccc(-n2nc(C(=O)Nc3nc4ccc(OC)cc4s3)c3ccccc3c2=O)cc1	.	.	26	.	20
SMILES	HUVEC prolif 384	H69AR inhibit	bCat KO growth	Fibroblast inh	HCT116 PTEN-null
CCOC(=O)c1cc2sc(C)cc2n1CC(=O)NCc1ccc(F)cc1	67	30*	96	95	86
CCOC(=O)c1c(C)[nH]c(C(=O)CN2C(=O)NC(CC)(c3ccccc3)C2=O)c1C (configuration not stated)	100	37*	75	94	62
CCN(CC)CC(=O)Nc1ccc2c(c1)Nc1ccccc1CC2	34	4.0*	31	77	31
CN(c1ccccc1C(=O)O)S(C)(=O)=O	101	93	101	101	109
CC1=CC(C)(C)N(S(=O)(=O)c2ccc(C)cc2)c2cc(C)ccc21	44	35*	11	52	14
S=c1[nH]nc(-c2ccc3c(c2)OCO3)n1-c1ccccc1	.	.	99	.	94
Cc1nc2c(n1C1CCCCC1)C(=O)c1ccccc1C2=O	.	.	57	.	43
COC(=O)c1ccc(/C=C(\C#N)C(=O)NC(C)c2ccccc2)cc1 (configuration not stated)	.	.	3.7*	.	1.6*
CCc1ccc2ncc(S(=O)(=O)c3ccc(C)c(C)c3)c(N3CCCC3)c2c1	.	.	58	.	58
Cc1sc2nc(CN3CCCCC3)nc(Cl)c2c1C	.	.	5.4*	.	5
CCOc1cc(C(=O)N2CCN(c3ccc(C(C)=O)cc3)CC2)cc(OCC)c1OCC	93	38*	86	100	95
CC(C)(C)NC(=O)COC(=O)c1ccccc1OCC(=O)Nc1ccc(Br)cc1	.	.	87	.	89
Cc1ccc(S(=O)(=O)N(C)CC(O)Cn2c3ccccc3c3ccccc32)cc1 (configuration not stated)	88	80	69	99	57
NN1C(=O)c2cccc3c(C(=O)O)ccc(c23)C1=O	.	.	90	.	97
Cc1nn(-c2ccccc2)c2sc(C(=O)N(CC(=O)NC3CCCC3)Cc3ccco3)cc12	54	26*	68	53	37
CS(=O)(=O)c1nc(-c2ccc(Br)cc2)cc(-c2ccccc2)c1C#N	20*	1.2*	1.6*	1.9*	2.1*
Cc1cc(C(=O)NCCN2CCN(c3cccc(Cl)c3)CC2)n(-c2ccccc2)n1	53	29*	10	58	19
C=CCn1c(=O)/c(=C/c2ccc(Cl)cc2)s/c1=C(/C#N)c1nnc2n1CCCCC2	68	22*	48	83	46
CCc1c(C)c(C#N)c2nc3ccccc3n2c1NCCN(C)C	103	50	89	104	102
COC(=O)/C(=N/Nc1ccccc1C)Sc1nnc(C(O)c2ccccc2)n1-c1ccccc1 (configuration not stated)	.	.	99	.	100
COc1nc(Nc2nc3ccccc3c(=O)[nH]2)nc2ccc(C)cc12	2.6*	14*	.	6.7*	.
Clc1ccc2c(N/N=C/c3ccc(Br)cc3)ccnc2c1	.	.	1.5*	.	1.3*
Fc1ccc2c(c1)C(c1ccncc1)=NNC(c1cccnc1)=N2	.	.	103	.	97
Cc1cccc(Nc2nc(-c3ccc4c(c3)OCCO4)cs2)c1	73	22*	74	114	80
COC(=O)c1ccccc1OCCCN(C)C	.	.	97	.	88
COc1ccc(CCNc2nnc(Sc3nnnn3-c3ccccc3)s2)cc1OC	42	29*	14	56	22
